HCT116 bCat-KO: beta-catenin-lacking colon tumor cell growth suppression; 1.5% of 140,000 active; viability, % at 10 µM; HCT116 beta-catenin knockout viability, CellTiter-Glo, 60 h; active compounds read low;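 active = viability at or under a set limit, the compound median less 4 SD, cut at about 6% in these data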;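 also: 0% = Hyamine 1622 control at 20 µM and 100% = untreated cell control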
HCT116 PTEN-null: PTEN-deleted cell growth suppression. HCT116 PTEN-null viability, CellTiter-Glo, 60 h; active compounds read low. 1.2% of 140,000 active. viability, % at 10 µM. AID 827;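 active = viability at or below a set limit, 4 SD under the median of all tested compounds, cut at about 3.7% in these data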;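 also: PTEN knockout HCT116 line with beta catenin targeted HCT116 as companion control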
HUVEC inhibit: inhibitors of human endothelial cell proliferation; HUVEC proliferation, CellTiter-Glo luminescence, 72 h; active compounds read low; viability, % at 10 µM (by protocol); 1.1% of 86,000 active; AID 648;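 active = viability at or below 30%; inactive = viability above 30%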;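 also: 100% = median luminescence of DMSO-only cell control wells on each plate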
Fibroblast inh: blocks proliferation of human lung fibroblasts; 1.1% of 85,000 active; viability, % at 10 µM; LL 47 human lung fibroblast viability, ATP luminescence; active compounds read low;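 active = viability at or below 50% in the single dose screen; inactive = viability above 50%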;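 also: compound exposure lasted 72 h before the ATP readout; 100% = median luminescence of untreated cell-only wells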
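material = human LL 47 lung fibroblast cells | dosing = compounds added from tenfold dosing solution, 0.1% DMSO final | timing = overnight cell rest, 72 h compound treatment at 37 °C | measured by = CellTiter-Glo luminescence measuring cellular ATP | evaluation = % viability versus median cells-only luminescence | control set = cell-only wells, no compound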
H69AR growth 86K: growth inhibitors of human H69AR lung tumor cells; H69AR lung tumor viability, ATP luminescence, 72 h; active compounds read low; 6% of 85,000 active; viability, % at 10 µM;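 active = viability at or below 40%; inactive = viability above 40%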;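 also: multidrug resistant small cell line overexpressing MRP-1 efflux transporter; 100% = mean luminescence of untreated control wells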
* hit, by the source's call. Only a selection was taken, and hits are over-represented in it overall.

`CCc1ccccc1NC(=O)CN(C)C(=O)Cn1ncc(Cl)c(Cl)c1=O` gave HCT116 bCat-KO 1.8* and HCT116 PTEN-null 1.8*.
For Cc1ccc(/C=C2/SC(=S)N(CC(=O)Nc3ncc(Cc4ccc(C)cc4)s3)C2=O)cc1 the results were HCT116 bCat-KO 82, HCT116 PTEN-null 79, HUVEC inhibit 93, Fibroblast inh 84 and H69AR growth 86K 4.0*.
CCOC(=O)/C(=N\Nc1cc(Cl)ccc1Cl)N1CCN(CC)CC1 was read as HCT116 bCat-KO 60 and HCT116 PTEN-null 77.
`Cc1ccc(C#CC[N+]2(CC#Cc3ccc(C)cc3)CCCCC2)cc1` gave HCT116 bCat-KO 7 and HCT116 PTEN-null 4.
For COCCCNc1ncnc2c1cnn2-c1ccc(C)cc1C the results were HCT116 bCat-KO 98 and HCT116 PTEN-null 95.
For C=C(C)COc1ccc(-c2[nH]ncc2-c2ccccc2OC)c(O)c1 the results were HCT116 bCat-KO 53, HCT116 PTEN-null 44, HUVEC inhibit 32, Fibroblast inh 64 and H69AR growth 86K 6.0*.
Screening Cc1cnnc2ccc3c(no[n+]3[O-])c12 returned HCT116 bCat-KO 85, HCT116 PTEN-null 86, HUVEC inhibit 102, Fibroblast inh 107 and H69AR growth 86K 33*.
For Cc1ccc2[nH]c(=O)c(CN(CCCN(C)C)C(=O)Nc3ccc(Cl)cc3)cc2c1 the results were HCT116 bCat-KO 15, HCT116 PTEN-null 16, HUVEC inhibit 62, Fibroblast inh 64 and H69AR growth 86K 3.0*.
Nc1nc(CSCCO)nc(Nc2ccc(F)cc2)n1 was read as HCT116 bCat-KO 97, HCT116 PTEN-null 96, HUVEC inhibit 101, Fibroblast inh 97 and H69AR growth 86K 99.
For CCc1ccc2c(c1)[C@]1(C(=O)N2)[C@@H]2C(=O)N(Cc3ccccc3)C(=O)[C@@H]2[C@@H]2CCCN21 the results were HCT116 bCat-KO 90, HCT116 PTEN-null 86, HUVEC inhibit 86, Fibroblast inh 92 and H69AR growth 86K 91.
`CC(C)c1nnc(NC(=O)c2c(O)c3cccc4c3n(c2=O)CCC4)s1` gave HCT116 bCat-KO 42, HCT116 PTEN-null 34, HUVEC inhibit 109, Fibroblast inh 67 and H69AR growth 86K 34*.
Cc1cc(N)n2ncc(-c3ccc(F)cc3)c2n1 was read as HCT116 bCat-KO 80, HCT116 PTEN-null 93, HUVEC inhibit 79, Fibroblast inh 81 and H69AR growth 86K 69.
`O=C(CN(Cc1ccco1)C(=O)c1ccccc1)Nc1ccc(Cl)c(Cl)c1` gave HCT116 bCat-KO 85 and HCT116 PTEN-null 67.
Screening Cc1cc(Cl)ccc1OCc1nc(-c2ccc(O)cc2)n[nH]1 returned HCT116 bCat-KO 92, HCT116 PTEN-null 88, HUVEC inhibit 72, Fibroblast inh 111 and H69AR growth 86K 22*.
Screening CC(C)Cn1c(=O)c(C(=O)Nc2ccccc2S(N)(=O)=O)c(O)c2ccccc21 returned HCT116 bCat-KO 96 and HCT116 PTEN-null 81.
COc1ccc2cc3cc(C(=O)Nc4ccc5c(c4)OCO5)oc3nc2c1 was read as HCT116 bCat-KO 59, HCT116 PTEN-null 63, HUVEC inhibit 10*, Fibroblast inh 108 and H69AR growth 86K 24*.
Screening COc1ccccc1N=c1scc(-c2ccc3c(c2)NC(=O)CO3)n1CC1CCCO1 (stereo unspecified) returned HCT116 bCat-KO 61, HCT116 PTEN-null 61, HUVEC inhibit 78, Fibroblast inh 96 and H69AR growth 86K 61.
For COc1cc2nc(N3CCN(C(=O)c4ccco4)CC3)nc(N)c2cc1OC the results were HCT116 bCat-KO 7, HCT116 PTEN-null 5, HUVEC inhibit 87, Fibroblast inh 22* and H69AR growth 86K 10*.
For CCn1c(C2CC(=O)N(Cc3ccccc3)C2)nc2ccccc21 (stereo unspecified) the results were HCT116 bCat-KO 100, HCT116 PTEN-null 103, HUVEC inhibit 90, Fibroblast inh 92 and H69AR growth 86K 85.
`CC1CCN(c2c(NCC3CCC(C(=O)NCc4ccccc4Cl)CC3)c(=O)c2=O)CC1` (stereo unspecified) gave HCT116 bCat-KO 91 and HCT116 PTEN-null 92.
For COc1cc2c(cc1Cl)/C(=C\CCN(C)C)c1ccccc1S2 the results were HCT116 bCat-KO 13 and HCT116 PTEN-null 13.
Screening COC(=O)c1cc(NC(=O)Nc2cccc(Cl)c2)ccc1Cl returned HCT116 bCat-KO 3.8* and HCT116 PTEN-null 3.4*.
For COc1ccccc1-c1c(-c2ccc(OCC(=O)NN)cc2O)n[nH]c1C(F)(F)F the results were HCT116 bCat-KO 76 and HCT116 PTEN-null 79.
`Nc1ccc(C(=O)c2ccc3c(c2)OCCO3)cc1N` gave HUVEC inhibit 98, Fibroblast inh 96 and H69AR growth 86K 36*.
For COCCn1c(N)c(C(=O)NCC2CCCO2)c2nc3ccccc3nc21 (stereo unspecified) the results were HCT116 bCat-KO 64, HCT116 PTEN-null 60, HUVEC inhibit 72, Fibroblast inh 91 and H69AR growth 86K 58.
`N#CC(c1cccc(Cl)c1)c1ccc2c(C(F)(F)F)cc(C(F)(F)F)nc2n1` (stereo unspecified) gave HCT116 bCat-KO 0.8*, HCT116 PTEN-null 1.0*, HUVEC inhibit 14*, Fibroblast inh 20* and H69AR growth 86K 4.3*.
COCCCNc1ncnc2sc3c(c12)CCC(C)C3 (stereo unspecified) was read as HCT116 bCat-KO 86, HCT116 PTEN-null 89, HUVEC inhibit 89, Fibroblast inh 89 and H69AR growth 86K 39*.
For Cc1nn(-c2ccccc2)c2sc(C(=O)NC3CC3)cc12 the results were HCT116 bCat-KO 83, HCT116 PTEN-null 84, HUVEC inhibit 91, Fibroblast inh 90 and H69AR growth 86K 95.
Screening C=CCC(Nc1ccccc1)C12C=CC(O1)C(C(=O)OC)=C2C(=O)OC (stereo unspecified) returned HCT116 bCat-KO 2.3*, HCT116 PTEN-null 1.9*, HUVEC inhibit 45, Fibroblast inh 3.1* and H69AR growth 86K 1.0*.
For CN(C(=O)CSCC(=O)O)C1CCCCC1 the results were HCT116 bCat-KO 89 and HCT116 PTEN-null 92.
`COc1ccc(-c2cc(C(F)(F)F)nc(N3CCOCC3)n2)cc1` gave HCT116 bCat-KO 89, HCT116 PTEN-null 89, HUVEC inhibit 88, Fibroblast inh 87 and H69AR growth 86K 81.
Screening O=C(N/N=C/c1sc2ccccc2c1O)c1cccc2ccccc12 returned HCT116 bCat-KO 4.1* and HCT116 PTEN-null 4.
Screening c1ccc(Cn2c(-c3cncs3)nc3ccccc32)cc1 returned HCT116 bCat-KO 88, HCT116 PTEN-null 79, HUVEC inhibit 111, Fibroblast inh 95 and H69AR growth 86K 93.
`CN(C)CCN(C)Cc1ccccc1Sc1cccc2ccccc12` gave HCT116 bCat-KO 1.2* and HCT116 PTEN-null 1.5*.
